Rows were chosen to be rich in hits. Some 3% of all compounds tested hit in one or more screens of this group.
esBAF inh: blocks esBAF chromatin remodeling in mouse ES cells | Bmi1-luciferase knock-in reporter, 24 h; 100% = twice the neutral-well signal | reporter increase, % at 12.5 µM | 2% of 350,000 active | AID 602393; in the data active means activation above about 40%; inconclusive means no clear call, values can overlap the other calls;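 further: 0% = median of the plate's neutral control wells and 100% = double that signal; a rise in the Bmi1 reporter signal indicates esBAF inhibition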
XiGFP reactiv: activators of X-chromosome reactivation in mouse fibroblasts | XiGFP mouse fibroblasts, % GFP-positive cells imaging, 3 d; cells co-treated with 5-aza-dC sensitizer; scaled so ellipticine positive control = 100% | 0.055% of 360,000 active | AID 743238 | activation, % at 7.58 µM;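 active means mean normalized replicate activation at least 10% and every replicate at or above 10%; inconclusive means only one of the two criteria met; inactive means mean below 10% and not all replicates reach 10%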;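 further: 0% = median of on-plate neutral control wells and 100% = ellipticine 6 µM median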
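Material: XiGFP fibroblasts, SV40-immortalized. Buffer or medium: DMEM plus 5-aza-dC sensitizer. Compound: single concentration per compound, delivered by pin transfer. Times: 3 days compound exposure. Controls: ellipticine 6 µM.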
NSD2 HMT inh: NSD2 (human) methyltransferase inhibition. O96028. NSD2 peptide methylation, AlphaScreen, 120 min. 0.54% of 310,000 active. AID 743445. inhibition, % at 12.5 µM; in the data active means inhibition above about 50%
Target sequence (O96028 whole entry, looked up): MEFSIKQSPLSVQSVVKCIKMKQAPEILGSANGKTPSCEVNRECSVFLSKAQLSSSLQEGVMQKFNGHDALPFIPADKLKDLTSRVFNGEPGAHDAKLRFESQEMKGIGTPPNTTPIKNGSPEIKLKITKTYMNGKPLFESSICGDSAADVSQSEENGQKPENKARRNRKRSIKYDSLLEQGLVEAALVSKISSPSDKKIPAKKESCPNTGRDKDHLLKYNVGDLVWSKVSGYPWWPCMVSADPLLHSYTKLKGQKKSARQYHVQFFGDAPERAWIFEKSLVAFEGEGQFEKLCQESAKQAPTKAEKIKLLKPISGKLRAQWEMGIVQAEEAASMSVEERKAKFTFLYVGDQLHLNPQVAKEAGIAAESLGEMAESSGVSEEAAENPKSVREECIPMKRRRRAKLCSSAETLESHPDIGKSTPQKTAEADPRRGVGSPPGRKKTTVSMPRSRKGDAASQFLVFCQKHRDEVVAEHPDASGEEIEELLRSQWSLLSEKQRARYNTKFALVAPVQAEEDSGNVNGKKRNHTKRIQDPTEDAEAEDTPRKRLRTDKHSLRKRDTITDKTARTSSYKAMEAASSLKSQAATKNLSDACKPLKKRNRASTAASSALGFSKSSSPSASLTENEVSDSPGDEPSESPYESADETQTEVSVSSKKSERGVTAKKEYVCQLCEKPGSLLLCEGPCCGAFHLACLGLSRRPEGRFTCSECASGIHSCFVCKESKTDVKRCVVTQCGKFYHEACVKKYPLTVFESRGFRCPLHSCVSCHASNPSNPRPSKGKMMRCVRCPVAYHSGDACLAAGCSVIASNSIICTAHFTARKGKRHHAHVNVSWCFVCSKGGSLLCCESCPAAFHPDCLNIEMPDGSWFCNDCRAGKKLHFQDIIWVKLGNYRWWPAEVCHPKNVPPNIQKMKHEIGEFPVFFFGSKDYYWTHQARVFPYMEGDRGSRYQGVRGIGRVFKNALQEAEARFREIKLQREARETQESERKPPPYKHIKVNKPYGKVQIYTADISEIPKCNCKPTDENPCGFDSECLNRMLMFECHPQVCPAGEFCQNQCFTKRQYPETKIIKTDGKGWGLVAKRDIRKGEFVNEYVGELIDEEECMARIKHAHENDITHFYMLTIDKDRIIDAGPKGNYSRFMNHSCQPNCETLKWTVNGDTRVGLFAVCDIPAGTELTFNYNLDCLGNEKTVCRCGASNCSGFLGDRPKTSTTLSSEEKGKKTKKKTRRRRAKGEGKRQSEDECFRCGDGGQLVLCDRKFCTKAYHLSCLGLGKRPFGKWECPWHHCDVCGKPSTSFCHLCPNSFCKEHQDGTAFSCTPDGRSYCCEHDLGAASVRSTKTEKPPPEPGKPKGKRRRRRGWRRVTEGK
CASP6 VEID inh: blocks human caspase-6 cleavage activity | purified caspase-6, Z-VEID-R110 cleavage fluorescence | inhibition, % at 12.5 µM | 0.53% of 350,000 active | AID 686996;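 active means mean inhibition across replicates at least about 35%, with every replicate also reaching that limit, limit read from the data; inconclusive means only one of the two criteria met; inactive means neither criterion met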;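 further: 0% = median of neutral control wells and 100% = no fluorescence left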
MITF act: increases MITF-driven TRPM1 promoter luciferase signal; SK-MEL-5 TRPM1-promoter luciferase, 24 h; % of positive control, neutral wells = 0; activation, % at 12.5 µM; 0.75% of 300,000 active;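 active means mean activation of at least 80% with every replicate also reaching 80%; inconclusive means mean reaches 80% but some replicate falls short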;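 further: 0% = neutral control wells and 100% = parthenolide positive control wells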
Wnt bcat act: Wnt/beta-catenin pathway activation | Wnt/beta-catenin reporter cell assay, activator, plate reader | activation, % at 9.35 µM | 1.2% of 300,000 active | AID 743398; in the data active means activation above about 30%, passing the limit was not always enough; inconclusive means no clear call, values can overlap the other calls;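 further: 0% = neutral control wells and 100% = positive control wells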
An asterisk follows results filed as active; ? = inconclusive; / = not tested or not shown.

SMILES	esBAF inh	XiGFP reactiv	NSD2 HMT inh	CASP6 VEID inh	MITF act	Wnt bcat act
COC(=O)c1c(C)[nH]c(C(=O)CSc2nnnn2-c2ccccc2)c1C	48*	/	-2	/	-2	-3
CN(CCO)S(=O)(=O)c1ccc2c(c1)C(=NNC(N)=O)c1cc(S(=O)(=O)N(C)CCO)ccc1-2	-2	0	1	-3	0	46*
O=C(C[C@H]1C=C[C@H](NC(=O)Nc2ccc(F)cc2)[C@@H](CO)O1)NCCN1CCCC1	0	0	/	-3	/	/
CCc1cccc(C)c1NC(=O)COC(=O)Cn1c(C)csc1=O	/	0	-2	-1	5	-1
Cc1ccc(C(=O)O/N=C(\N)Cc2cccs2)c(Cl)c1	/	/	-5	/	117*	/
CCOc1ccc(NC(=O)c2ccccc2OC)cc1	22	/	0	/	12	46*
COCC(=O)N1[C@H](CO)[C@@H](c2ccccc2)C12CN(C(=O)Cc1ccccn1)C2	/	0	/	2	/	/
NS(=O)(=O)c1ccc(NC(=O)C2Cc3ccccc3CN2C(=O)c2ccco2)cc1 (stereo not drawn)	0	0	7	45*	/	-1
C[C@H](CO)N1C[C@H](C)[C@@H](CN(C)C(=O)Nc2ccc3c(c2)OCO3)Oc2c(NC(=O)Cc3cn(C)c4ccccc34)cccc2C1=O	/	-1	/	/	/	/
O=C(N/N=C/c1ccc[nH]1)c1ccccc1O	/	0	3	60*	32	5
CN(C)c1ccc(O)c2c1CC1CC3[C@@H](N(C)C)C(=O)C(C(N)=O)=C(O)[C@]3(O)C(=O)C1=C2O (stereo partly drawn)	17	0	/	66*	-12	-4
O=C(N/N=C/c1ccoc1)c1ccccc1O	11	0	6	50*	-2	0
c1cc(-c2cc3nc(NC4CCCCC4)ccn3n2)ccc1OCCN1CCOCC1	50*	0	4	-2	/	-2
COC(=O)[C@H]1C[C@@]2(O)CN(S(=O)(=O)c3ccc(C)cc3)C[C@@]2(OC(=O)NCC2CCCCC2)C[C@H]1C(=O)OC	52*	0	/	0	/	-1
COc1ccc(/C(C)=N/Nc2nccnc2Cl)cc1	46*	0	0	0	65	29
CC(NC(=O)/C(C#N)=C/c1ccc([N+](=O)[O-])o1)c1ccccc1 (stereo not drawn)	0	43*	1	11	-58	4
C[C@H]1CN([C@@H](C)CO)C(=O)Cc2cc(NS(=O)(=O)c3cccs3)ccc2O[C@@H]1CN(C)Cc1ccc2c(c1)OCO2	-2	0	/	1	/	/
O=C(Nc1nc2ccccc2s1)NC1CCCCC1	/	0	0	3	86*	42*
Cc1ccc(NC(=O)c2ccc([N+](=O)[O-])cc2)cc1S(=O)(=O)N(C)C	49*	0	0	-3	17	-1
CCCNC(=O)Nc1ccc2c(c1)C(=O)N(C)[C@@H]1CC[C@H](CC(=O)OC)O[C@@H]1CO2	6	0	/	2	/	/
CC1CCc2c(sc(NC(=O)C3CCCO3)c2C#N)C1 (stereo not drawn)	?	0	-3	1	128*	7
C[C@H](CO)N1C[C@H](C)[C@H](CN(C)Cc2cccc3c2OCCCO3)OCc2ccccc2-c2c(n(C)c3ccccc23)C1=O	/	1	/	1	/	/
CCCc1cc(C(=O)Nc2nccs2)cs1	19	/	6	/	95*	/
COc1cccc(N/C=C/C(=O)c2ccc(OC)c(OC)c2)c1	?	0	25	-3	/	14
CCc1ccc(NC(=O)CSc2nncn2-c2cccnc2)cc1	?	/	2	4	94*	9
SMILES	esBAF inh	XiGFP reactiv	NSD2 HMT inh	CASP6 VEID inh	MITF act	Wnt bcat act
CC(C)CC#Cc1cnc2c(c1)C(=O)N([C@H](C)CO)C[C@@H](C)[C@@H](CN(C)Cc1ccccc1C(=O)O)O2	-2	0	/	-2	/	/
Cc1c(C(=O)N2CCc3ccccc32)oc2c1C(=O)CC(C)(C)C2	53*	/	/	/	?	-2
COC(=O)C(Cc1ccc(OC(=O)c2ccc(C(F)(F)F)cc2)cc1)N1Cc2ccccc2C1=O (stereo not drawn)	46*	/	/	/	/	4
COc1ccc2c3c([nH]c2c1)[C@@H](CO)N(C(=O)CN(C)C)CC31CCN(CC2CCCCC2)CC1	/	0	/	/	/	/
O=C1/C(=C/c2ccc(O)c(O)c2)Oc2cc(O)ccc21	28	/	/	30	79	6
C=CCNC(=O)C1CC(=O)N(c2ccc(OCc3ccc(F)cc3)cc2)C1 (stereo not drawn)	?	0	-5	2	47	37*
Cc1nn(-c2nc3ccccc3s2)c(N)c1-c1ccc(Cl)cc1	/	/	-3	/	79	41*
Cn1c(C(=O)Nc2ccccc2)cc2sccc21	-10	/	-1	/	32	51*
CCCn1c(-c2ccc[nH]c2=O)nc2ccccc21	-1	0	-3	0	7	-1
O=C(O)c1cccc(Cn2c(Cl)c(/C=N/NC(=O)c3ccc(O)cc3)sc2=O)c1	2	0	/	0	-5	-1
N/C(=N\OC(=O)Cc1cccs1)c1ccc(Cl)cc1	81*	0	-3	1	79	34*
O=C(C[C@@H]1CC[C@@H]2[C@H](COC[C@H](O)CN2S(=O)(=O)c2cccc(Cl)c2)O1)NC1Cc2ccccc2C1	-8	0	/	0	/	/
C[C@@H]1CN([C@H](C)CO)C(=O)c2cc(NC(=O)Nc3ccc4c(c3)OCO4)ccc2O[C@@H](C)CCCCO[C@@H]1CN(C)Cc1ccncc1	-4	0	/	3	/	/
CCOC(=O)c1cnn(-c2ccccc2)c1NC(=O)CN1CCCCC1	-5	0	9	0	/	41*
CN1CCN(C(=O)C[C@@H]2CC[C@H]3[C@@H](COc4ccc(NC(=O)C5CCCCC5)cc4C(=O)N3C)O2)CC1	-6	0	/	0	/	/
O=C(c1cccnc1)N1CC2(C1)[C@@H](c1ccccc1)[C@@H](CO)N2Cc1cccnc1	/	0	/	5	/	/
CCOc1cc(/C=N/NC(=O)CSc2nnc(C)s2)ccc1OCc1ccccc1Cl	/	0	-1	-1	-3	52*
COc1ccccc1N1CCN(/N=C/c2ccc([N+](=O)[O-])cc2)CC1	?	0	1	-1	/	13
CCCN(CCC)CCNC(=O)c1cc2c(-c3ccc(Cl)cc3)nn(C)c2s1	-8	0	3	-12	-7	0
CCOC(=O)C1CCCN(Cc2c(C(=O)N3CCOCC3)nc3ccccn23)C1 (stereo not drawn)	/	0	-3	-3	-11	-2
CC(=O)N(C1=C(N2CCOCC2)C(=O)c2ccccc2C1=O)c1ccc(C(=O)O)cc1	-25	0	48	70*	-13	4
COc1nc(-c2ccccc2)ccc1-c1noc(-c2cccs2)n1	46*	/	-4	/	31	/
O=C(COC(=O)c1cc(Cl)ccc1O)c1ccc2c(c1)OCO2	/	0	-3	2	?	?
Cc1ccc(-c2cc3ccccc3nc2N)cc1	47*	0	-5	1	/	20
N#C/C(=C\c1ccc[nH]1)C(=O)Nc1ccccc1F	71*	0	-2	-2	19	33*
COc1ccc(S(=O)(=O)N2CCC3(CC2)CN(C(=O)CN(C)C)[C@@H](CO)c2c3c3ccc(OC)cc3n2C)cc1	/	0	/	-3	/	/

High-throughput results from PubChem BioAssay.
